Assay results collected from several papers.
Target: Tyrosine-protein kinase ABL2 (ABL2, Homo sapiens, UniProt P42684)

Compound	assay	setting	measurement	value
COc1cc(Cl)c(C(=O)N[C@@H](CN[C@H]2CC[C@@H](N)CC2)Cc2ccc(C#N)cc2)cc1-c1ccc(CN[C@H](C)c2ccc(C)cc2)o1	enzyme activity, inhibitor	1 µM	remaining activity	87%
CCN(CC)c1ccc(C2=NNC(=O)CC2C)cc1[N+](=O)[O-] (stereo not shown)	enzyme activity, inhibitor	10 µM	remaining activity	89%
CC(C)(C)c1nc(-c2cccc(NS(=O)(=O)c3c(F)cccc3F)c2F)c(-c2ccnc(N)n2)s1	enzyme activity, inhibitor, radiometric	1 µM	remaining activity	77%
Cc1nc(N2CC[C@@H](O)C2)ncc1-c1cc(C(F)(F)F)cc2[nH]ncc12	binding, competition with immobilised ligand	1 µM	remaining binding	60%
O=C1Nc2ccc(Cl)cc2C1=Cc1cc(Cl)c(O)c(Cl)c1	cell-free assay	0.5 µM	remaining signal	80.4%
Cn1cc(Cl)c2c(Oc3c(F)cc(Nc4cc(Cl)nc(N)n4)cc3F)ccnc21	cell-free assay, competition with immobilised ligand	0.1 µM	remaining binding	99%
Clc1ccc(Nc2nnc(Cc3ccncc3)c3ccccc23)cc1	cell-free assay	0.5 µM	remaining signal	101%
Cc1ccc(Nc2nccc(N(C)c3ccc4c(C)n(C)nc4c3)n2)cc1S(N)(=O)=O	enzyme activity, inhibitor	0.3 µM	inhibition	24%
Cc1nccc(COC(=O)N2C[C@@H]3[C@@H](CNC(=O)c4ccc5[nH]nnc5c4)[C@@H]3C2)n1	cell-free assay, competition with immobilised ligand	1 µM	remaining binding	90%
CNC(=O)c1cc2c(Oc3ccc(NC(=O)C4(C(=O)Nc5ccc(F)cc5)CC4)cc3)ccnc2cc1OC	enzyme activity, inhibitor, radiometric	1 µM	inhibition	88%
COc1cc2nccc(Oc3ccc(NC(=O)c4c5n(n(-c6ccc(F)cc6)c4=O)CCCC5)cc3)c2cc1OC	enzyme activity, inhibitor	0.1 µM	inhibition	36%
CNc1cccc2cc(C(=O)Nc3ccc(C(=O)O)cc3)c(=O)[nH]c12	enzyme activity, inhibitor	10 µM	inhibition	-3.6%
Cc1c(NC(=O)c2cc(C(N)=O)nc3cc(F)ccc23)c(C(F)(F)F)nn1Cc1ccc(C(C)(C)C)cc1	cell-free assay, competition with immobilised ligand	1 µM	remaining binding	87%
Cc1ccc(C(=O)Nc2ccc(CN3CCN(C)CC3)c(C(F)(F)F)c2)cc1C#Cc1cnc2cccnn12	enzyme activity, inhibitor	23.5 nM	remaining activity	3.2%
Cc1ccc(C(=O)NCc2ccsc2)cc1C#Cc1cn(C(C)C)c2ncnc(N)c12	enzyme activity, inhibitor	1 µM	activity vs control	6%
Cc1cc(NC(=O)c2cccc3cc(-c4cccc5[nH]nc(N)c45)ccc23)ccc1F	enzyme activity, inhibitor	0.1 µM	activity vs control	122%
CNC(=O)c1cc(Oc2ccc(NC(=O)Nc3ccc(Cl)c(C(F)(F)F)c3)cc2)ccn1	enzyme activity, inhibitor	10 µM	inhibition	48%
C[C@H](c1ccc(F)cc1)N(Cc1cccc(C(=O)O)c1)C(=O)c1cnc2ccccc2c1	cell-free assay, competition with immobilised ligand	1 µM	remaining binding	82%
CC/C(=N\NC(=O)NCc1cccc(O)c1)c1ccc(O)c(C)c1O	enzyme activity, inhibitor	0.1 µM	inhibition	-0.2%
COc1cc2ncnc(Nc3ccc(Oc4ccccc4)cc3C)c2cc1OC	enzyme activity, inhibitor	1 µM	inhibition	16%
Cc1cc(NC(=O)c2cccc(S(F)(F)(F)(F)F)c2)cc(-n2ccn3nc(-c4cccnc4)cc23)c1	cell-free assay, competition with immobilised ligand	1 µM	remaining binding	100%
O=C(Nc1cnn(-c2csc(C(=O)NC3COC3)c2)c1)Nc1ccccc1Cl	enzyme activity, inhibitor	5 µM	remaining activity	92.7%
